Reference: ChEMBL document CHEMBL4689842, “EUbOPEN Chemogenomics Library wave 1” (2021)
“And” between values parts separate entries of the source, which are not always exact repeats. Identical values can stand only once.

Legend:
U2OS = assay: Multiplex assay against U2OS; type: toxicity, cell-based; details: human
How it was run: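 Hoechst33342, BioTracker Green Microtubule Cytoskeleton Dye, MitoTracker Red and Annexin V Alexa Fluor 680 were added to live cells at seeding, and imaging on a CQ1 microscope at 37°C and 5% CO2 followed compound addition. Gating by CellPathfinder machine learning separated cells into Hoechst high-intensity objects or normal cells, then normal cells into healthy, pyknosed or fragmented nuclei, then pyknosed cells into mitotic or apoptotic. Per cents of healthy-nucleus cells are reported for the tubulin, mitochondrial-mass and membrane-permeability phenotypes.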

HEK-293T = assay: Incucyte cell viability with HEK293T; type: toxicity, cell-based; details: human, 10 µM, compound concentration 10 uM; further: filed as whole numbers so only -1 and 0 and 1 occur
[1] = 12 h, 1 µM, compound concentration 1 uM, replicate 1
[2] = 12 h, 1 µM, compound concentration 1 uM, replicate 2
[3] = 12 h, 10 µM, compound concentration 10 uM, replicate 1
[4] = 12 h, 10 µM, compound concentration 10 uM, replicate 2
[5] = 24 h, 1 µM, compound concentration 1 uM, replicate 1
[6] = 24 h, 1 µM, compound concentration 1 uM, replicate 2
[7] = 24 h, 10 µM, compound concentration 10 uM, replicate 1
[8] = 24 h, 10 µM, compound concentration 10 uM, replicate 2
[9] = 48 h, 10 µM, compound concentration 10 uM, replicate 1
[10] = 48 h, 10 µM, compound concentration 10 uM, replicate 2

## CC(C)Oc1ccc(C(=O)N[C@H](CNC(=O)CN(C)C)Cc2ccc(-c3cn4cccc([C@H](C)O)c4n3)cc2)cc1Cl [GSK-923295A]
U2OS; [1]
  Population Apoptotic (%): 27%
  Population Fragmented Nuclei (%): 9%
  Population Healthy Nuclei (%): 75%
  Population Hoechst High Intensity Objects (%): 1%
  Population Membrane Permeable-Phenotype (%): 33%
  Population Mitochondria Different-Phenotype (%): 23%
  Population Mitotic Cells (%): 72%
  Population Normal (%): 98%
  Population Pyknosed Nuclei (%): 15%
  Population Tubulin-Different-Phenotype (%): 14%
  Total Cell Count: 253
U2OS; [2]
  Population Apoptotic (%): 21%
  Population Fragmented Nuclei (%): 11%
  Population Healthy Nuclei (%): 66%
  Population Hoechst High Intensity Objects (%): 11%
  Population Membrane Permeable-Phenotype (%): 29%
  Population Mitotic Cells (%): 78%
  Population Normal (%): 88%
  Population Pyknosed Nuclei (%): 22%
  Population Tubulin-Different-Phenotype (%): 19%
  Total Cell Count: 153
U2OS; [3]
  Population Apoptotic (%): 48% and 53%
  Population Fragmented Nuclei (%): 9% and 14%
  Population Healthy Nuclei (%): 75% and 62%
  Population Hoechst High Intensity Objects (%): 3% and 11%
  Population Membrane Permeable-Phenotype (%): 31% and 19%
  Population Mitochondria Different-Phenotype (%): 37% and 93%
  Population Mitotic Cells (%): 51% and 46%
  Population Normal (%): 96% and 88%
  Population Pyknosed Nuclei (%): 15% and 23%
  Population Tubulin-Different-Phenotype (%): 98% and 97%
  Total Cell Count: 146 and 119
U2OS; [4]
  Population Apoptotic (%): 30% and 33%
  Population Fragmented Nuclei (%): 32%
  Population Healthy Nuclei (%): 73% and 51%
  Population Hoechst High Intensity Objects (%): 2%
  Population Membrane Permeable-Phenotype (%): 30% and 56%
  Population Mitochondria Different-Phenotype (%): 89% and 67%
  Population Mitotic Cells (%): 69% and 66%
  Population Normal (%): 97%
  Population Pyknosed Nuclei (%): 17% and 16%
  Population Tubulin-Different-Phenotype (%): 100%
  Total Cell Count: 76 and 116
U2OS; [5]
  Population Apoptotic (%): 24%
  Population Fragmented Nuclei (%): 18%
  Population Healthy Nuclei (%): 61%
  Population Hoechst High Intensity Objects (%): 2%
  Population Membrane Permeable-Phenotype (%): 28%
  Population Mitochondria Different-Phenotype (%): 19%
  Population Mitotic Cells (%): 75%
  Population Normal (%): 97%
  Population Pyknosed Nuclei (%): 19%
  Population Tubulin-Different-Phenotype (%): 13%
  Total Cell Count: 249
U2OS; [6]
  Population Apoptotic (%): 29%
  Population Fragmented Nuclei (%): 13%
  Population Healthy Nuclei (%): 72%
  Population Hoechst High Intensity Objects (%): 10%
  Population Membrane Permeable-Phenotype (%): 19%
  Population Mitochondria Different-Phenotype (%): 22%
  Population Mitotic Cells (%): 70%
  Population Normal (%): 89%
  Population Pyknosed Nuclei (%): 14%
  Population Tubulin-Different-Phenotype (%): 15%
  Total Cell Count: 136
U2OS; [7]
  Population Apoptotic (%): 78% and 72%
  Population Fragmented Nuclei (%): 12% and 17%
  Population Healthy Nuclei (%): 56% and 61%
  Population Hoechst High Intensity Objects (%): 4% and 9%
  Population Membrane Permeable-Phenotype (%): 45% and 40%
  Population Mitochondria Different-Phenotype (%): 66% and 88%
  Population Mitotic Cells (%): 21% and 27%
  Population Normal (%): 95% and 90%
  Population Pyknosed Nuclei (%): 31% and 20%
  Population Tubulin-Different-Phenotype (%): 97%
  Total Cell Count: 171 and 128
U2OS; [8]
  Population Apoptotic (%): 60% and 35%
  Population Fragmented Nuclei (%): 33% and 11%
  Population Healthy Nuclei (%): 33% and 64%
  Population Hoechst High Intensity Objects (%): 6% and 2%
  Population Membrane Permeable-Phenotype (%): 64% and 53%
  Population Mitochondria Different-Phenotype (%): 75% and 96%
  Population Mitotic Cells (%): 39% and 65%
  Population Normal (%): 93% and 97%
  Population Pyknosed Nuclei (%): 33% and 24%
  Population Tubulin-Different-Phenotype (%): 100%
  Total Cell Count: 133 and 72
U2OS; [9]
  Population Apoptotic (%): 66%
  Population Fragmented Nuclei (%): 18%
  Population Healthy Nuclei (%): 41%
  Population Hoechst High Intensity Objects (%): 10%
  Population Membrane Permeable-Phenotype (%): 49%
  Population Mitochondria Different-Phenotype (%): 85%
  Population Mitotic Cells (%): 33%
  Population Normal (%): 89%
  Population Pyknosed Nuclei (%): 40%
  Population Tubulin-Different-Phenotype (%): 97%
  Total Cell Count: 133
U2OS; [10]
  Population Apoptotic (%): 73%
  Population Fragmented Nuclei (%): 9%
  Population Healthy Nuclei (%): 43%
  Population Hoechst High Intensity Objects (%): 7%
  Population Membrane Permeable-Phenotype (%): 81%
  Population Mitochondria Different-Phenotype (%): 96%
  Population Mitotic Cells (%): 26%
  Population Normal (%): 92%
  Population Pyknosed Nuclei (%): 46%
  Population Tubulin-Different-Phenotype (%): 100%
  Total Cell Count: 86
HEK-293T; 0 h, replicate number 1, timepoint 0 hours
  Growth Rate: 0
HEK-293T; 6 h, replicate number 2, timepoint 6 hours
  Growth Rate: 0
HEK-293T; 12 h, replicate number 1, timepoint 12 hours
  Growth Rate: 0
HEK-293T; 18 h, replicate number 1, timepoint 18 hours
  Growth Rate: 0
HEK-293T; 24 h, replicate number 1, timepoint 24 hours
  Growth Rate: 0
